An excerpt weighted towards active compounds, which were near 8.9% of everything screened.
bCat nuc transl: modulators of beta-catenin nuclear translocation, primary screen, imaging, HeLa cells, immunofluorescence, high-content. nuclear translocation activity, % at 5 µM. 0.3% of 190,000 active;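 active = nuclear translocation activity above 50% at 5 µM, with a well cell count of 50 or more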;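 note: per-cell ratio of nuclear to cytoplasmic median beta-catenin stain intensity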
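System: HeLa cells, endogenous beta-catenin; compound dosing: 5 µM primary single dose, 0.1% DMSO, 0.02–20 µM confirmation series; incubation: 24 h compound exposure at 37°C, 5% CO2; signal: beta-catenin immunofluorescence imaging with DAPI; evaluation: % activation, nuclear-to-cytoplasmic median beta-catenin signal ratio per cell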
MT stabilize HCS: microtubule stabilizers in HeLa cells, primary screen, imaging, high-content imaging. HeLa tubulin immunostaining HCS, 24 h; share of cells brighter than vehicle mean+2SD. % tubulin-high responders, % at 10 µM. 0.83% of 200,000 active. AID 2205, 2009;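 active = plate Z-score above 3 for both tubulin-high and condensed-nucleus cell shares, with cell loss under 80%, at 10 µM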;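 note: anti alpha tubulin signal scored within the nucleus-defined area of each cell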
Dynein cargo inh: inhibitors of GR-EGFP nuclear translocation, primary screen, dynein cargo transport inhibitor project, imaging, high-content, 3617.4 mouse cells. z-score, hits read low. test concentration mostly 20 µM; stimulated with dexamethasone, 1 µM; stronger effect = lower value. 0.47% of 220,000 active. AID 1381, 2008;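 active = plate z-score of nuclear minus cytoplasmic receptor signal below a set negative limit, without overly bright fluorescence or cell loss, cut at about -3.5 in these data, passing the limit was not always enough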;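 note: z-score of nuclear minus cytoplasmic ring GR-EGFP intensity difference per well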
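Medium: Induction medium lacking tetracycline, stripped serum | Probe or stimulus: 1.0 µM final dexamethasone stimulus | Schedule: 48 h induction, then 1 h compound, then 30 min agonist, 37 °C | Signal: Automated 10x imaging of fixed Hoechst-stained cells | Evaluation: Per-cell GR-EGFP intensity, nucleus versus surrounding cytoplasmic ring, well-averaged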
HSV augment: enhancers of HSV replication in host cells, fold increase, host cell viability | 0.005% of 220,000 active | HSV replication augmentation in cells | maximum fold increase | AID 1956, 2009; in the data active = maximum fold increase above about 1.5; tested in PC3 cells
L major viab: Leishmania major promastigote growth inhibition, primary screen; Leishmania major promastigotes, resazurin fluorescence viability; 9% of 200,000 active; inhibition, % at 10 µM; in the data active = inhibition above about 50%;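 note: promastigotes grown with compound for 44 hours at 28 °C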
Each line names hits and unclear results; the compound was inactive in the other large screens.

Cc1ccccc1Cn1cc(NC(=O)c2cc(-c3cccs3)on2)cn1	none
COCc1nnc(NC(=O)c2ccc(S(=O)(=O)N3CCCCCC3)cc2)o1	none
CC(=O)N1CCc2cc(S(=O)(=O)NC(CC(C)C)C(=O)N3CCc4ccccc4C3)ccc21 (stereo unspecified)	L major viab 73
CC1CCCC(C)N1CC(O)COCC1COc2ccccc2O1 (stereo unspecified)	L major viab 52 (no result: bCat nuc transl)
COc1ccc(Nc2nc(N)nc(CN3CCc4ccccc4C3)n2)cc1	none (no result: bCat nuc transl)
CCOC(=O)/C(C(N)=NCC(C)C)=C(/O)c1ccccc1	none
C=CCN(c1ccc(C(=O)Nc2ccc(C)cc2)cc1)S(C)(=O)=O	none
COc1cc(S(=O)(=O)N(Cc2ccccn2)Cc2ccccc2Cl)ccc1-n1cnnn1	none
CCCCC(=O)Nc1ccc(S(=O)(=O)Nc2nccc(C)n2)cc1	none
Cc1nc2c(c3c1[nH]c1ccccc13)C(=O)CC(C)(C)C2	L major viab 64
COc1ccc(CCCC(=O)N/N=C/c2cccc(OC)c2O)cc1C	L major viab 98
Cc1ccc(NC(=O)c2sc3nc(CCl)[nH]c(=O)c3c2C)c(C)c1	L major viab 89
Brc1cccc(-c2nnc3sc(CN4CCCCC4)cn23)c1	none
Cc1cc(O)c(C(C[N+](=O)[O-])c2ccc(Cl)cc2Cl)c(=O)o1 (stereo unspecified)	none
CCCCNC(=O)C1c2ccccc2Oc2ccccc21	none
CC(C)(C)NCC(O)COCc1ccc(Cl)cc1 (stereo unspecified)	none
CCCCNC(=S)Nc1ccc(Cl)cc1	none
Cc1ccccc1CCN(C(=O)CN1C(=O)c2ccccc2S1(=O)=O)C(C(=O)NCC1CCCO1)c1ccncc1 (stereo unspecified)	L major viab 60
CN1CCN(C2=C(Cl)C(=O)N(Cc3ccccc3)C2=O)CC1	L major viab 96
CC(Sc1nc2cc(Cl)ccc2s1)C(=O)Nc1cccc(S(=O)(=O)N2CCOCC2)c1 (stereo unspecified)	L major viab 62
C[C@@H](NCCc1ccc(O)cc1)[C@@H](O)c1ccc(O)cc1	none (no result: bCat nuc transl, MT stabilize HCS, Dynein cargo inh, L major viab)
O=C1Nc2ccccc2OC1CC(=O)N1CCOCC1 (stereo unspecified)	none (no result: bCat nuc transl)
COc1cc(OC)c(C(=O)NNC(=S)NC2CCCCC2)cc1OC	L major viab 50.7 (no result: bCat nuc transl)
Clc1ccc2nc(CSc3ncn[nH]3)cn2c1	none
CCCc1nnc(NC(=O)c2cc3ccccc3oc2=O)s1	none
C=CCn1c(=O)/c(=C/c2ccc(Cl)cc2)s/c1=C(/C#N)c1nnc2n1CCCCC2	L major viab 94
C/C(=C\c1ccccc1)CN(C)CCN(C)C	L major viab 96.6
Cc1cc(C)c(S(=O)(=O)N2CCCOC2CNC(=O)C(=O)NCCc2c[nH]c3ccccc23)c(C)c1 (stereo unspecified)	L major viab 93
CCC1(C)Cc2c(sc3nc(NN)n(C)c(=O)c23)CO1 (stereo unspecified)	L major viab 95 (no result: bCat nuc transl)
COc1cc(/C=C2\CCCc3c2nc2ccccc2c3C(=O)O)cc(OC)c1O	none (no result: MT stabilize HCS, L major viab)
Brc1ccc2c(c1)OCCOCCOc1cc(Br)ccc1OCCOCCOCCO2	L major viab 100.5
O=c1cc(CNc2ccc(Br)cc2)nc2sccn12	L major viab 71
COc1cc(-c2nc3ccc4ccccc4c3c3c2CCC3)cc(OC)c1O	L major viab 99
Cc1ccnc(NC(=O)CCCOc2cc(=O)n(C)c3ccccc23)c1	none
Cc1cc(NC(=O)c2cccc(S(=O)(=O)N3c4ccccc4CC3C)c2)no1 (stereo unspecified)	none (no result: MT stabilize HCS, L major viab)
C[C@@H](NC(=O)c1coc(=O)c(Br)c1)c1ccccc1	none
CS(=O)(=O)N(CC(=O)NCc1ccc2c(c1)OCO2)c1ccccc1	none
CC1CC(=O)N(CC(=O)Nc2ccc3c(c2)OCCO3)c2ccccc2S1 (stereo unspecified)	none
CC1(C)CC(=O)c2c(oc3cc(O)c(O)cc23)C1	L major viab 84.4 (no result: bCat nuc transl)
O=C(Nc1ccccc1N1CCOCC1)C1CCN(S(=O)(=O)c2cccc(C(F)(F)F)c2)CC1	L major viab 66
Cc1ccc(-n2cc(CNCCc3ncc(C)[nH]3)c(-c3ccc(F)cc3)n2)cc1	L major viab 100
CCOC(=O)Cn1c(=O)oc2cc(S(=O)(=O)N3CCc4ccccc43)ccc21	L major viab 60 (no result: bCat nuc transl)
CC(C)c1ccc(CNc2ccc(N3CCOCC3)cc2)cc1	L major viab 81
COc1ccc(C2=Nn3c([n+](C)c4ccccc43)SC2)cc1	L major viab 100
CC1(CCc2ccccc2)NC(=S)N(c2ccc(Cl)cc2)N1 (stereo unspecified)	none (no result: HSV augment)
Cc1ccc(Cn2c(Sc3nnc(C)s3)nc3c2c(=O)[nH]c(=O)n3C)cc1	none (no result: bCat nuc transl)
O=C(C(Cc1ccccc1)n1cccc1)N1CCc2ccccc21 (stereo unspecified)	none
O=C(Nc1cccc(Cl)c1)NC1(C(=O)NCc2cccs2)CCCCC1	L major viab 62
c1cncc(C(c2nnnn2C2CCCCC2)N2CCN3CCCC3C2)c1 (stereo unspecified)	none
N#C/C(=C/c1ccc(Br)o1)C(N)=S	Dynein cargo inh -4.1 (no result: MT stabilize HCS, L major viab)
Cc1cc(C)nc(NS(=O)(=O)c2ccc(N3C(=O)C4C5C=CC(C5)C4C3=O)cc2)n1 (stereo unspecified)	none
CCCc1cc2c(=O)c(-c3ccc4c(c3)OCCO4)coc2cc1OC(=O)c1ccco1	none
CCC(=O)Nc1cc(Cl)ccc1C(=O)O	none
Cc1nc2ccc(S(=O)(=O)Nc3cccc(-c4nc5cccnc5s4)c3C)cc2s1	none
Cn1cc(/C=N/Nc2ccccc2)c2ccccc21	L major viab 63.2
CC(NC(=O)C12CC3CC(CC(C3)C1)C2)C(=O)N/N=C/C1=C(N2CCOCC2)C(=C\c2cccc([N+](=O)[O-])c2)/CC1 (stereo unspecified)	L major viab 98
CCCCCCc1cc2cc(C(N)=O)c(=N)oc2cc1O	none (no result: bCat nuc transl)
Cc1ccc2nc(C)cc(Nc3ccc([N+](=O)[O-])cc3)c2c1	L major viab 101
Fc1ccc(CN2CCN3CCCC3C2C2CCCCC2)cc1F (stereo unspecified)	L major viab 99
CCC(=Nc1ccccc1OC)C1=C(O)CC(c2ccccc2)CC1=O (stereo unspecified)	MT stabilize HCS 15, L major viab 53
COc1ccc(-n2cnc3cc(NC(=O)c4ccco4)ccc32)cc1	none (no result: bCat nuc transl)
O=C(Nc1ccc(O)c(-c2nc3ccccc3s2)c1)c1cccs1	L major viab 62.1
O=C(Nc1ccccc1)Nc1cccc(-c2cn3cccnc3n2)c1	none
COc1cc2c(cc1OC)C(c1ccccc1)=NCC2	none
COc1ccc(-c2csc(NC(=O)c3ccc(S(=O)(=O)N4CCc5ccccc5C4)cc3)n2)cc1	none
O=C(N/N=C/c1c[nH]c2ccccc12)c1cc(-c2ccccc2)n[nH]1	L major viab 79
Cc1oc(/C=N/NS(=O)(=O)c2ccccc2)cc1Br	L major viab 63
FC(F)(F)c1cccc(NC(=S)NC2CCCC2)c1	L major viab 74 (no result: bCat nuc transl)
